Assay results published in ChEMBL document CHEMBL2046433, “Structure-activity relationships and optimization of 3,5-dichloropyridine derivatives as novel P2X(7) receptor antagonists” (J Med Chem, 2012).

Tests used:
[1] = biological target: T1, P2X purinoceptor 7 (Homo sapiens) (UniProt Q99572); assay: Antagonist activity at human P2X7 receptor expressed in HEK293 cells assessed as inhibition of BzATP-induced ethidium bromide uptake at 10 uM after 2 hrs by fluorescence analysis
T1 sequence (whole entry): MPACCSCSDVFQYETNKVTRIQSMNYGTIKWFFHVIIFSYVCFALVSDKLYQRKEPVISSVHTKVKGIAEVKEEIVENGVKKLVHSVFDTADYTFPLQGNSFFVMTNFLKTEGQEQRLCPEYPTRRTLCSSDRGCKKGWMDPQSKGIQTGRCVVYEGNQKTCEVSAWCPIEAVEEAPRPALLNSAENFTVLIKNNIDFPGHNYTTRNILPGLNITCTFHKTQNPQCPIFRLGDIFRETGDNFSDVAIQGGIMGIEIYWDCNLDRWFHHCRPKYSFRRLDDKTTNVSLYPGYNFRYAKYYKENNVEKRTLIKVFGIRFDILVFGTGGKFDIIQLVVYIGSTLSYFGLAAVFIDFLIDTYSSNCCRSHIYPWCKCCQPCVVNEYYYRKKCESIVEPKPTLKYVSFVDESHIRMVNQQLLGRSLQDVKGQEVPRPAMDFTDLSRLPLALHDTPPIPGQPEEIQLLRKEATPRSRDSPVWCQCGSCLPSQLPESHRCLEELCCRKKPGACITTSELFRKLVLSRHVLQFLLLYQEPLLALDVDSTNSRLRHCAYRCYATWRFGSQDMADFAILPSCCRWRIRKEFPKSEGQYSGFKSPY

P2X purinoceptor 7 [2] = biological target: T2, P2X purinoceptor 7 (Homo sapiens, UniProt Q99572); assay: Antagonist activity at human P2X7 receptor expressed in HEK293 cells assessed as inhibition of BzATP-induced ethidium bromide uptake after 2 hrs by fluorescence analysis; format: functional, cell-based
T2 sequence (Q99572 whole entry): T1 sequence (whole entry)

P2X purinoceptor 7 [3] = biological target: T2, P2X purinoceptor 7; assay: Antagonist activity at human P2X7 receptor in human THP1 cells assessed as inhibition of BzATP-induced IL-1beta release pretreated for 30 mins before bzATP challenge measured after 30 mins by ELISA
[4] = biological target: T3, P2X purinoceptor 1 (Mus musculus) (UniProt P51576); assay: Antagonist activity at mouse P2X1 receptor expressed in Xenopus oocytes assessed as reduction in ATP-induced ion current at 10 uM; format: functional, cell-based; set-up: scale not given: the % may be the effect or the level left; conditions: Oocyte
T3 sequence (whole entry): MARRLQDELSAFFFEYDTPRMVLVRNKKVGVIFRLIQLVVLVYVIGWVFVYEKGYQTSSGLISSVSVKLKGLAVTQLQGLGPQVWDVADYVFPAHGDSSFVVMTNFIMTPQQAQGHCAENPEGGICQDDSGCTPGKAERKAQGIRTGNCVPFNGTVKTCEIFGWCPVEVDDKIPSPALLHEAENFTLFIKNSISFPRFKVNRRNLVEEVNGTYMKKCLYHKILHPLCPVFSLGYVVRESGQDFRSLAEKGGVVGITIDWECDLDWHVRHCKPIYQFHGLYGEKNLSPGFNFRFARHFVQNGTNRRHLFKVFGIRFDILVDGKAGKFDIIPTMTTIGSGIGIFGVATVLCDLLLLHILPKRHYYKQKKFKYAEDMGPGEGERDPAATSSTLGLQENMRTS
Summary of the method: (§1)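 Two-electrode voltage clamp on Xenopus oocytes made to express the receptor by microinjection of capped cRNA. Currents were evoked by 2 μM ATP, and the test compound was given at 10 μM. The read-out is the percent reduction of the ATP-induced ion current.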

[5] = biological target: T4, P2X purinoceptor 3 (Homo sapiens) (UniProt P56373); assay: Antagonist activity at human P2X3 receptor expressed in Xenopus oocytes assessed as reduction in ATP-induced ion current at 10 uM; format: functional, cell-based; set-up: scale not given: the % may be the effect or the level left; conditions: Oocyte
T4 sequence (whole entry): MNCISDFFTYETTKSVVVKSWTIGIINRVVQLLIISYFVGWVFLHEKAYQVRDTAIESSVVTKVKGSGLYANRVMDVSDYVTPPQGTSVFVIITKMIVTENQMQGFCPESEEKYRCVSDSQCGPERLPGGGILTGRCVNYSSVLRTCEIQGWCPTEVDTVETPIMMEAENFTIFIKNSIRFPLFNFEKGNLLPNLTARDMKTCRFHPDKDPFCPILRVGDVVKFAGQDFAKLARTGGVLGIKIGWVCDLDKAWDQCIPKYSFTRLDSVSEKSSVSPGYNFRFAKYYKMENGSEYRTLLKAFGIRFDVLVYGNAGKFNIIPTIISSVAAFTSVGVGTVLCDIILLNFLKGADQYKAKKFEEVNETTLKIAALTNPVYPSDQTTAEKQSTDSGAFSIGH
Summary of the method: as §1

[6] = biological target: T1, P2X purinoceptor 7 (Homo sapiens); assay: Antagonist activity at human P2X7 receptor expressed in HEK293 cells assessed as inhibition of BzATP-induced ethidium bromide uptake at 20 uM after 2 hrs by fluorescence analysis; format: functional, cell-based

| Structure (SMILES) | inhibition [1] [%] | IC50 (P2X purinoceptor 7 [2]) [nM] | further results |
| --- | --- | --- | --- |
| O=C(CCc1ccccc1)Nc1c(Cl)cncc1Cl | < 20 |  |  |
| O=C(CCc1ccccc1)NNc1cc(Cl)nc(Cl)c1 | < 20 |  |  |
| O=C(NNc1c(Cl)cncc1Cl)C1CC2C=CC1C2 (configuration not stated) | < 20 |  |  |
| O=C(NNc1c(Cl)cncc1Cl)C1C2CC3CC(C2)CC1C3 (configuration not stated) |  | 77 | IC50 (P2X purinoceptor 7 [3]): 130 nM |
| O=C(CCCCCCc1ccccc1)NNc1c(Cl)cncc1Cl |  | 950 |  |
| O=C(Cc1cccc2ccccc12)NNc1c(Cl)cncc1Cl | < 20 |  |  |
| O=C(CCCCCc1ccccc1)NNc1c(Cl)cncc1Cl |  | 1900 |  |
| O=C(CC1CCCCCC1)NNc1c(Cl)cncc1Cl |  | 200 | IC50 (P2X purinoceptor 7 [3]): 42 nM |
| O=C(NNc1c(Cl)cncc1Cl)c1cc2ccccc2[nH]1 | < 20 |  |  |
| COc1ccc(CCC(=O)NNc2c(Cl)cncc2Cl)cc1 |  | 1500 |  |
| O=C(CCc1ccccc1)NNc1ccncc1 | < 20 |  |  |
| O=C(Cc1ccc(Cl)cc1)NNc1c(Cl)cncc1Cl |  | 620 |  |
| O=C(CCCCc1ccccc1)NNc1c(Cl)cncc1Cl |  | 1200 |  |
| O=C(CCCC1CCCCC1)NNc1c(Cl)cncc1Cl |  | 360 |  |
| CC12CC3CC(C)(C1)CC(C(=O)NNc1c(Cl)cncc1Cl)(C3)C2 |  | 13 | Activity [4]: 10%; Activity [5]: 10%; IC50 (P2X purinoceptor 7 [3]): 9.2 nM |
| Clc1cncc(Cl)c1NNCCCc1ccccc1 | < 20 |  |  |
| O=C(NNc1c(Cl)cncc1Cl)C1C2CC3CC(C2)C(Br)C1C3 (configuration not stated) |  | 4.9 | IC50 (P2X purinoceptor 7 [3]): 1.3 nM |
| O=C(CCc1ccc(Cl)cc1)NNc1c(Cl)cncc1Cl |  | 1100 |  |
| CN([C@@H](Cc1ccc(OS(=O)(=O)c2cccc3cnccc23)cc1)C(=O)N1CCN(c2ccccc2)CC1)S(=O)(=O)c1cccc2cnccc12 |  | 280 | IC50 (P2X purinoceptor 7 [3]): 120 nM |
| O=C(Cc1ccc(Cl)cc1Cl)NNc1c(Cl)cncc1Cl |  | 2500 |  |
| O=C(CCc1ccccc1)NNc1c(Cl)cccc1Cl |  | 1400 |  |
| O=C(CCc1ccccc1)NNc1c(Cl)cncc1Cl |  | 650 | IC50 (P2X purinoceptor 7 [3]): 320 nM |
| O=C(CCc1ccc(O)cc1)NNc1c(Cl)cncc1Cl | < 20 |  |  |
| O=C(Cc1ccccc1)NNc1c(Cl)cncc1Cl |  | 1100 |  |

| Structure (SMILES) | inhibition [1] [%] | IC50 (P2X purinoceptor 7 [2]) [nM] | further results |
| --- | --- | --- | --- |
| O=C(CCc1ccc(F)cc1)NNc1c(Cl)cncc1Cl |  | 900 |  |
| O=C(Cc1ccncc1)NNc1c(Cl)cncc1Cl |  |  | inhibition [6]: < 20% |
| O=C(NNc1c(Cl)cncc1Cl)C1Cc2ccccc2C1 |  | 4200 |  |
| CN(Nc1c(Cl)cncc1Cl)C(=O)CCc1ccccc1 | < 20 |  |  |
| O=C(CCC1CCCC1)NNc1c(Cl)cncc1Cl |  | 380 |  |
| O=C(CC1C2CC3CC(C2)CC1C3)NNc1c(Cl)cncc1Cl (configuration not stated) |  | 340 |  |
| O=C(NNc1c(Cl)cncc1Cl)OCc1ccccc1 |  | 370 |  |
| O=C(NNc1c(Cl)cncc1Cl)C1CC2CCC1C2 (configuration not stated) |  | 2800 |  |
| O=C(/C=C/c1ccccc1)NNc1c(Cl)cncc1Cl | < 20 |  |  |
| O=C(CCCc1ccccc1)NNc1c(Cl)cncc1Cl |  | 770 |  |
| O=C(Cc1ccc2ccccc2c1)NNc1c(Cl)cncc1Cl | < 20 |  |  |
| O=C(NNc1c(Cl)cncc1Cl)C1Cc2ccccc21 (racemic) |  | 320 |  |
| O=C(CCc1ccccc1)NNc1c(F)cccc1F | < 20 |  |  |
| O=C(CC1CCCCC1)NNc1c(Cl)cncc1Cl |  | 730 |  |
| O=C(CCC1CCCCC1)NNc1c(Cl)cncc1Cl |  | 130 | IC50 (P2X purinoceptor 7 [3]): 56 nM |
| O=C(CC1CC2CCC1C2)NNc1c(Cl)cncc1Cl (configuration not stated) |  | 210 |  |
| Cc1ccc(CCC(=O)NNc2c(Cl)cncc2Cl)cc1 |  | 1400 |  |
| O=C(NNc1c(Cl)cncc1Cl)c1ccccc1 | < 20 |  |  |
| O=C(NCc1ccccc1)NNc1c(Cl)cncc1Cl | < 20 |  |  |
| O=C(CCc1ccccc1)NNc1c(F)cncc1F | < 20 |  |  |
| Cc1cccc(C)c1NNC(=O)CCc1ccccc1 |  | 900 |  |
| O=C(NNc1c(Cl)cncc1Cl)C1CCc2ccccc2C1 (racemic) |  | 1100 |  |
| O=C(CCc1cccc2ccccc12)NNc1c(Cl)cncc1Cl |  | 1200 |  |
| O=C(NNc1c(Cl)cncc1Cl)C12CC3CC(CC1C3)C2 |  | 1400 |  |
